In ChEMBL document CHEMBL1926564, “Design, synthesis and biological activity of original pyrazolo-pyrido-diazepine, -pyrazine and -oxazine dione derivatives as novel dual Nox4/Nox1 inhibitors” (Bioorg Med Chem, 2011):

Assays:
[1] = Efflux ratio of apparent permeability across human Caco2 cells at 10 uM after 2 hrs; format: ADME, cell-based; settings: Caco-2
How it was run: (§1)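 Caco-2 monolayers grown 20 days, TEER >800 ohm·cm². Compound 10 µM final in HBSS pH 6.5 (1% DMSO), dosed apical (A→B) or basolateral (B→A), 2 h at 37 °C; both compartments sampled, LC–MS/MS cassette analysis with 5-point calibration.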

NADPH oxidase 5 = biological target: T1, NADPH oxidase 5 (Homo sapiens, UniProt Q96PH1); test: Antagonist activity at human NOX5 assessed as inhibition of ROS production after 20 mins by cell-free amplex red assay; format: functional
T1 sequence (Q96PH1 whole entry): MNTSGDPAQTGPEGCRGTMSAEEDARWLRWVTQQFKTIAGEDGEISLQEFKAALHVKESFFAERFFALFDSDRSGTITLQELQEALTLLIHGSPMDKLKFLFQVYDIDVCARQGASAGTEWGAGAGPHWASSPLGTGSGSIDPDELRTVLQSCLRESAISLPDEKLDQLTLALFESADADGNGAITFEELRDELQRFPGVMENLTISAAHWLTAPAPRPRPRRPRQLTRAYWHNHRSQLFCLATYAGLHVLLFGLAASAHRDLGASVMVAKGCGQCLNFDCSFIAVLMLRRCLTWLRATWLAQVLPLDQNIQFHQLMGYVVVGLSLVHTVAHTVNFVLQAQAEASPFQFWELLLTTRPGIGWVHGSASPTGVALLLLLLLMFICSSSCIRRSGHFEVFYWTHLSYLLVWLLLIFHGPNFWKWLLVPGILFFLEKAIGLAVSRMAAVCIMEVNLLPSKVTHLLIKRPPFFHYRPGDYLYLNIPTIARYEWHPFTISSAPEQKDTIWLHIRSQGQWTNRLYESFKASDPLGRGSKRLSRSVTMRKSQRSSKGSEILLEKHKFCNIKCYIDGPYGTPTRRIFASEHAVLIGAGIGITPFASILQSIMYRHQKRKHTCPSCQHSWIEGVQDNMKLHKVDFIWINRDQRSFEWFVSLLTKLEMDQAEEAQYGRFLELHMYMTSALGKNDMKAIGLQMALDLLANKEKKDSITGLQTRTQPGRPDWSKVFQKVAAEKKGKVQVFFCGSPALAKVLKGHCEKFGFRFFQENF
How it was run: (§2)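 Membranes from tetracycline-induced (24 h) Nox-expressing cells or human PMN (Nox2), sucrose-gradient purified; or xanthine oxidase. Incubated in PBS with Amplex Red, HRP and cofactors; NADPH (Nox) or xanthine starts ROS. Compound 1 nM–100 µM, 20 min at 37 °C, plate-reader. Background without membranes or agonist. Ki by Cheng-Prusoff; mean of ≥3 experiments in triplicate.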

[2] = Clearance in Sprague-Dawley rat liver microsomes assessed per mg of protein at 0.5 uM; format: ADME, Microsome; settings: read-out: CLH
How it was run: (§3)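 Pooled rat (male Sprague Dawley) or human (mixed-sex) liver microsomes at 0.5 mg/mL final, 0.1 M phosphate pH 7.4, compound 0.5 µM final, 0.25% DMSO, 37 °C; 1 mM NADPH starts reaction. Sampled 0–45 min, methanol quench with internal standard, LC/MS-MS; intrinsic clearance from compound loss.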

NADPH oxidase 4 = biological target: T2, NADPH oxidase 4 (Homo sapiens, UniProt Q9NPH5); test: Antagonist activity at human NOX4 expressed in CHO cell membrane coexpressing tetracylin repressor assessed as inhibition of ROS production after 20 mins by cell-free amplex red assay; format: functional; settings: in the assay text read “HEK293 cell membrane” for “CHO cell membrane”; how it was run: as §2
T2 sequence (Q9NPH5 whole entry): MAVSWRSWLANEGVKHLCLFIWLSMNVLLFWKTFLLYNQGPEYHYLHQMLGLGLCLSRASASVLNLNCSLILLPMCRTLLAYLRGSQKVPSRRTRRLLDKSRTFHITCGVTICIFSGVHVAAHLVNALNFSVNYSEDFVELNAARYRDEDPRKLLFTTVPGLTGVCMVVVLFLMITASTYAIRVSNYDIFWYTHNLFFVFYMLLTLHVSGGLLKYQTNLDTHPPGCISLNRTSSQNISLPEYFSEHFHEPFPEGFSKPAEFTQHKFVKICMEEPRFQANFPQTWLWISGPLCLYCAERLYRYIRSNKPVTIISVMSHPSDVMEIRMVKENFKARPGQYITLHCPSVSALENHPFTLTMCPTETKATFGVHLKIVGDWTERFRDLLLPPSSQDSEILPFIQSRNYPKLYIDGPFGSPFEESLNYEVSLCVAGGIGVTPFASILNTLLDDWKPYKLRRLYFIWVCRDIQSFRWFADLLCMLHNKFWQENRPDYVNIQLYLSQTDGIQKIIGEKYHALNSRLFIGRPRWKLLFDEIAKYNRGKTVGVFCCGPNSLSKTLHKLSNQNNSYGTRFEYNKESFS

NADPH oxidase 1 = biological target: T3, NADPH oxidase 1 (Homo sapiens, UniProt Q9Y5S8); test: Antagonist activity at human NOX1 expressed in CHO cell membrane coexpressing tetracylin repressor assessed as inhibition of ROS production after 20 mins by cell-free amplex red assay; format: functional; how it was run: as §2
T3 sequence (Q9Y5S8 whole entry): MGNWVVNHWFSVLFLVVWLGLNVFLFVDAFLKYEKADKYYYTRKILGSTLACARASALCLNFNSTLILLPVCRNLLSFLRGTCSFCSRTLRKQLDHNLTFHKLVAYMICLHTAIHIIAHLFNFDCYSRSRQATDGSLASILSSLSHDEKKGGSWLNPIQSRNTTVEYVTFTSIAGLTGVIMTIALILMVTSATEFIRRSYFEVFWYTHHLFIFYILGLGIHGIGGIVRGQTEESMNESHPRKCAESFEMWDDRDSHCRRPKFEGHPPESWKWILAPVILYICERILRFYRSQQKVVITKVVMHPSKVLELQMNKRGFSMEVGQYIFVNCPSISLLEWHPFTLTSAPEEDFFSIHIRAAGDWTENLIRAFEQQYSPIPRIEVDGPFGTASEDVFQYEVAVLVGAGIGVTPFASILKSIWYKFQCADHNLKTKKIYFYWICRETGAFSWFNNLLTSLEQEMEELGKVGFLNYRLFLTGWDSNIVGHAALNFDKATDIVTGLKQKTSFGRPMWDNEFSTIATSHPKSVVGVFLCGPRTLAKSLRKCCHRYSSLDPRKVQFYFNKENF

[3] = Lipophilicity, log D of the compound at pH 7.4; format: physicochemical; settings: buffer
NADPH oxidase 2 = biological target: T4, NADPH oxidase 2 (Homo sapiens, UniProt P04839); test: Antagonist activity at human NOX2 in human polymorphonuclear cell membrane assessed as inhibition of ROS production after 20 mins by cell-free amplex red assay; format: functional; how it was run: as §2
T4 sequence (P04839 whole entry): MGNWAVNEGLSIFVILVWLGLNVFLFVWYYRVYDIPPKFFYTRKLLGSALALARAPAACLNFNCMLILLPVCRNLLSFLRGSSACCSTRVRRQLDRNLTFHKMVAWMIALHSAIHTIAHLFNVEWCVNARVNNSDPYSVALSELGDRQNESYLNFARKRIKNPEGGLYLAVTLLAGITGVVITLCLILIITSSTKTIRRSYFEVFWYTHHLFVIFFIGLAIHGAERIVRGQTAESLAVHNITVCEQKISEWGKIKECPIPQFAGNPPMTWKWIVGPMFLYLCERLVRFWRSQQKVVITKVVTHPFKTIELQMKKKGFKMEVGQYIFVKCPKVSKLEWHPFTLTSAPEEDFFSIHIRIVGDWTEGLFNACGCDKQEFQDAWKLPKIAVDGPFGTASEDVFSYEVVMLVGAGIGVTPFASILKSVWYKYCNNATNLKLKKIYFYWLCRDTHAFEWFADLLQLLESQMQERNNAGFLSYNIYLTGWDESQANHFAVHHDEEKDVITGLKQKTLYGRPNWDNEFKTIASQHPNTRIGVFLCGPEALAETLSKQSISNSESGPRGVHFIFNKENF

[4] = Apparent permeability across human Caco2 cells at 10 uM after 2 hrs; format: ADME, cell-based; settings: Caco-2; how it was run: as §1
[5] = Clearance in human liver microsomes assessed per mg of protein at 0.5 uM; format: ADME, Microsome; settings: read-out: CLH; how it was run: as §3
[6] = Fraction unbound in rat plasma containing 50% plasma protein; format: ADME, cell-free
How it was run: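 Rat plasma protein binding in 50% plasma; fraction unbound reported.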

Homo sapiens = species on record: Homo sapiens; test: Selectivity ratio of Ki for human NOX2 to Ki for human NOX4
How it was run: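 Ratio of Ki values from the Amplex Red membrane ROS assay (PMN membranes for Nox2, Nox4-overexpressing membranes), NADPH-triggered, 1 nM–100 µM, 20 min at 37 °C; Ki via Cheng-Prusoff.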

COc1cccc(CN2CCCn3c(c4c(=O)n(-c5ccccc5Cl)[nH]c4cc3=O)C2)c1.Cl
efflux ratio at 2 h, 10 µM [1]: 1.91 | Ki (NADPH oxidase 5): 730 nM | microsomal CLint at 0.5 µM [2]: 60.1 µL/min/mg | Ki (NADPH oxidase 4): 112 nM | Ki (NADPH oxidase 1): 113 nM | logD [3]: 1.99 | Ki (NADPH oxidase 2): 1200 nM | Papp at 2 h, 10 µM [4]: 22.3 ×10⁻⁶ cm/s | microsomal CLint at 0.5 µM [5]: 35 µL/min/mg | fraction unbound [6]: 0.901

CC(C)(C)OC(=O)N1CCCn2c(c3c(=O)n(-c4ccccc4Cl)[nH]c3cc2=O)C1
Ki (NADPH oxidase 5): 590 nM | Ki (NADPH oxidase 4): 103 nM | Ki (NADPH oxidase 1): 148 nM | Ki (NADPH oxidase 2): 1280 nM

O=c1c2c3n(c(=O)cc2[nH]n1-c1ccccc1Cl)CCCN(Cc1ccccc1Cl)C3
Ki (NADPH oxidase 5): 615 nM | microsomal CLint at 0.5 µM [2]: 164 µL/min/mg | Ki (NADPH oxidase 4): 76 nM | Ki (NADPH oxidase 1): 87 nM | logD [3]: 2.76 | Ki (NADPH oxidase 2): 1160 nM | microsomal CLint at 0.5 µM [5]: 87.1 µL/min/mg

COc1cccc(CN2CCCn3c(c4c(=O)n(-c5ccccc5OC)[nH]c4cc3=O)C2)c1
Ki (NADPH oxidase 5): 690 nM | Ki (NADPH oxidase 4): 131 nM | Ki (NADPH oxidase 1): 212 nM | Ki (NADPH oxidase 2): 820 nM

COc1ccccc1CN1CCCn2c(c3c(=O)n(-c4ccccc4Cl)[nH]c3cc2=O)C1
Ki (NADPH oxidase 5): 740 nM | Ki (NADPH oxidase 4): 111 nM | Ki (NADPH oxidase 1): 133 nM | Ki (NADPH oxidase 2): 1760 nM

COc1ccccc1-n1[nH]c2cc(=O)n3c(c2c1=O)CN(Cc1ccccn1)CCC3.Cl
efflux ratio at 2 h, 10 µM [1]: 16.8 | Ki (NADPH oxidase 5): 610 nM | microsomal CLint at 0.5 µM [2]: 32.1 µL/min/mg | Ki (NADPH oxidase 4): 93 nM | Ki (NADPH oxidase 1): 217 nM | logD [3]: 0.33 | Ki (NADPH oxidase 2): 510 nM | Papp at 2 h, 10 µM [4]: 1.4 ×10⁻⁶ cm/s | microsomal CLint at 0.5 µM [5]: 15.7 µL/min/mg | fraction unbound [6]: 0.069

Cl.O=c1c2c3n(c(=O)cc2[nH]n1-c1ccccc1Cl)CCCN(Cc1cccnc1)C3
efflux ratio at 2 h, 10 µM [1]: 18.7 | Ki (NADPH oxidase 5): 1150 nM | microsomal CLint at 0.5 µM [2]: 31.1 µL/min/mg | Ki (NADPH oxidase 4): 94 nM | Ki (NADPH oxidase 1): 208 nM | logD [3]: 0.92 | Ki (NADPH oxidase 2): 1370 nM | Papp at 2 h, 10 µM [4]: 1 ×10⁻⁶ cm/s | microsomal CLint at 0.5 µM [5]: 21 µL/min/mg | fraction unbound [6]: 0.029

COc1ccc(CN2CCCn3c(c4c(=O)n(-c5ccccc5Cl)[nH]c4cc3=O)C2)cc1
Ki (NADPH oxidase 5): 690 nM | Ki (NADPH oxidase 4): 116 nM | Ki (NADPH oxidase 1): 184 nM | Ki (NADPH oxidase 2): 780 nM

O=c1c2c3n(c(=O)cc2[nH]n1-c1ccccc1Cl)CCN(Cc1ccccc1)C3
Ki (NADPH oxidase 5): 1420 nM | Ki (NADPH oxidase 4): 142 nM | Ki (NADPH oxidase 1): 398 nM | Ki (NADPH oxidase 2): 2020 nM

O=c1c2c3n(c(=O)cc2[nH]n1-c1ccccc1Cl)CCCN(Cc1ccc(Cl)cc1)C3
Ki (NADPH oxidase 5): 585 nM | microsomal CLint at 0.5 µM [2]: 152 µL/min/mg | Ki (NADPH oxidase 4): 103 nM | Ki (NADPH oxidase 1): 95 nM | logD [3]: 2.76 | Ki (NADPH oxidase 2): 1260 nM | microsomal CLint at 0.5 µM [5]: 77.3 µL/min/mg

O=c1c2c3n(c(=O)cc2[nH]n1-c1ccccc1Cl)CCCN(Cc1ccoc1)C3
Ki (NADPH oxidase 5): 955 nM | Ki (NADPH oxidase 4): 111 nM | Ki (NADPH oxidase 1): 200 nM | Ki (NADPH oxidase 2): 1020 nM

O=c1c2c3n(c(=O)cc2[nH]n1-c1ccccc1Cl)CCOC3
Ki (NADPH oxidase 5): 490 nM | Ki (NADPH oxidase 4): 156 nM | Ki (NADPH oxidase 1): 173 nM | Ki (NADPH oxidase 2): 433 nM

COc1ccccc1-n1[nH]c2cc(=O)n3c(c2c1=O)CN(Cc1ccccc1)CCC3
Ki (NADPH oxidase 5): 670 nM | Ki (NADPH oxidase 4): 144 nM | Ki (NADPH oxidase 1): 218 nM | Ki (NADPH oxidase 2): 645 nM

O=c1c2c3n(c(=O)cc2[nH]n1-c1ccccc1Cl)CCCNC3
Ki (NADPH oxidase 5): 360 nM | Ratio Ki (Homo sapiens): 4.2 | Ki (NADPH oxidase 4): 87 nM | Ki (NADPH oxidase 1): 119 nM | Ki (NADPH oxidase 2): 365 nM

O=c1c2c3n(c(=O)cc2[nH]n1-c1ccccc1Cl)CCCN(Cc1cccc(Cl)c1)C3
Ki (NADPH oxidase 5): 475 nM | microsomal CLint at 0.5 µM [2]: 153 µL/min/mg | Ki (NADPH oxidase 4): 101 nM | Ki (NADPH oxidase 1): 104 nM | logD [3]: 2.76 | Ki (NADPH oxidase 2): 1150 nM | microsomal CLint at 0.5 µM [5]: 81.4 µL/min/mg
